Cneo AK release – Cryptococcus neoformans cell lysis inducers, primary screen, AK release luminescence, single concentration; AID 651654, 2012; C. neoformans lysis, adenylate kinase release luminescence, 4 h; normalised: neutral wells 0, clomiphene wells 100; 360,000 compounds, 0.2% hits; lysis activity, % at 15 µM;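 active = mean lysis activity across replicates of at least 80%, whatever share of replicates individually reach that level; inactive = mean lysis activity below 80%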
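Assay system: log-phase C. neoformans yeast / Quantity: yeast cell density of 5 × 10^6 cells/mL / Medium: fresh YPD growth medium / Compound: single dose / Timing: static 4 h at 37 °C with compound, 1 h detection / Measured by: adenylate kinase release luminescence / Read-out: lysis from increased AK signal / Benchmarks: Clomiphene as positive lysis control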
F508del corr – F508del CFTR correction, initial screen, CFBE line, single point; 350,000 compounds, 0.36% hits; activity (quench increase), % at 7.58 µM; CFBE cells, YFP halide quenching; stimulated with forskolin plus potentiator P3; % fluorescence drop versus neutral controls;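 active = mean added fluorescence quench of at least 8% versus neutral control, with both replicates also reaching 8%; inconclusive = only one of the mean or replicate conditions met; inactive = mean below 8% and not both replicates reaching 8%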;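 also: cells transiently co-express mutant CFTR-F508del with the halide-sensitive YFP; corrector assay measuring rescue of mutant channel to the surface after 24 h compound exposure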
rRNA inh HTS – reduced GFP signal of wild-type E. coli, primary screen, bacterial rRNA inhibitor project, GFP/RFP fluorescence, OD600, single point; E. coli WT GFP vs humanized-ribosome RFP mutants, 24 h; hits give low values; DMSO median 0, no signal -100; 350,000 compounds, 1.6% hits; GFP signal change (wild-type ribosome), % (concentration not given with the values);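 active = significant combined selectivity score with lowered wild-type GFP, culture density cut under 30%, mutant RFP and density less affected; inactive = any of these conditions unmet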
miR122 inh – miR-122 Renilla sensor signal increase in Huh7, primary screen, miR-122 inhibitor project, cell-based, single point, plate reader. 340,000 compounds, 0.3% hits. activation (reporter increase), % at 12.5 µM. Huh7 miR-122 Renilla luciferase sensor, 48 h; neutral wells = 0, positive control = 100;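 active = mean replicate activation score at least 90 and every replicate individually at or above 90; inconclusive = only one of the two criteria met; inactive = neither criterion met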;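 also: higher luciferase means less miR-122 activity so hits act as miR-122 inhibitors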
HIV Env fusion – inhibitors of HIV-1 Env-driven cell-cell fusion, primary screen, HeLa-JRFL effector, CEM21 target cells, luciferase | inhibition, % at 12.3 µM | 360,000 compounds, 1.1% hits | AID 651610, 2012;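 active = mean replicate inhibition score of at least 50 and every replicate individually at or above 50; inconclusive = only one of the two criteria met; inactive = mean below 50 and not all replicates reaching 50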;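 also: 0% = plate neutral controls and 100% = maraviroc near 300 nM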
GSIS activator – GLuc luminescence reporter in INS-1E cells, primary screen for activators of glucose-dependent secretion of insulin | 370,000 compounds, 0.61% hits | INS-1E GLuc reporter insulin secretion, 2-3 h | activation, % at 16.6 µM;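 active = lowest replicate activation of at least 40%, so every replicate reaches that level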;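 also: 0% = median of neutral control wells and 100% = median of IBMX positive control wells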
The depositor's hits bear a star; [ ] = another dose, or the depositor's remark. An excerpt weighted towards active compounds, which were near 3.1% of everything screened.

`COc1ccc(-c2nnc3sc(-c4ccco4)nn23)cc1OC` gave Cneo AK release -7.3, miR122 inh -8.0, HIV Env fusion -15.8 and GSIS activator 58.5*.
For COC(=O)C1=C(C)N(Cc2cccc(C(F)(F)F)c2)C(=NCc2ccccc2C(F)(F)F)NC1c1cccc(F)c1 (centres undefined) the results were F508del corr 0.9, rRNA inh HTS -4.1, HIV Env fusion -79.8 and GSIS activator 166.4*.
O=C(Cc1ccncc1)Nc1ccc2c(c1)[C@@H]1C[C@H](CC(=O)N3CCOCC3)O[C@@H](CO)[C@@H]1O2 was read as Cneo AK release -46.2, F508del corr -1.1, rRNA inh HTS 1.8, miR122 inh 8.9[16.7 µM], HIV Env fusion -21.6[16.7 µM] and GSIS activator 2.6.
For COC(=O)[C@@]1(Cc2ccccc2)[C@H]2C(=O)N(Cc3ccccc3)C(=O)[C@H]2[C@H]2CN=C(SCc3ccc(C)cc3)N21 the results were Cneo AK release 6.3 and miR122 inh 2.7.
For C[C@H]1CN([C@@H](C)CO)C(=O)c2cccc(NC(=O)Nc3cccc4ccccc34)c2O[C@@H]1CN(C)C(=O)Nc1ccc2c(c1)OCO2 the results were Cneo AK release -10.8, F508del corr -2.9, rRNA inh HTS -3.0, miR122 inh -1.9[16.7 µM], HIV Env fusion 11.7[16.7 µM] and GSIS activator -19.1.
`COc1ccc(-n2sc3ccccc3c2=O)cc1` gave Cneo AK release -1.3, F508del corr -6.0, rRNA inh HTS -1.4, miR122 inh 0.1, HIV Env fusion -44.1 and GSIS activator 86.6*.
For COC(=O)C1=CN(c2ccc3c(c2)OCO3)C(N)=C(C#N)C1c1cccc(F)c1 (centres undefined) the results were F508del corr 11.2*, rRNA inh HTS -9.4, HIV Env fusion -14.3 and GSIS activator -28.7.
`CCc1onc(C)c1C(=O)Nc1ccc(N2CCOCC2)cc1` gave Cneo AK release 2.2, F508del corr -1.1, rRNA inh HTS 23.6, miR122 inh -2.6, HIV Env fusion 2.4 and GSIS activator 41.5*.
O=C(CSc1ccccc1)N/N=C/c1ccccc1O was read as F508del corr 0.7, rRNA inh HTS -18.6*, HIV Env fusion 5.6 and GSIS activator -3.0.
For CNC[C@@H]1Oc2ncc(-c3ccccc3C)cc2C(=O)N([C@H](C)CO)C[C@H]1C the results were Cneo AK release 3.8, F508del corr -0.9, rRNA inh HTS 7.4, miR122 inh -4.3[16.7 µM], HIV Env fusion 13.6[16.7 µM] and GSIS activator -1.1.
`C[C@@H]1CCCCO[C@H](CN(C)C(=O)c2ccccc2)[C@@H](C)CN([C@@H](C)CO)C(=O)c2cc(NC(=O)NC3CCCCC3)ccc2O1` gave Cneo AK release 44.0, F508del corr 0.1, rRNA inh HTS -8.3, miR122 inh 1.1[16.7 µM], HIV Env fusion -40.6[16.7 µM] and GSIS activator -31.0.
Screening CCCNC(=O)N1CC(=O)N2[C@H](CO)[C@@H](c3ccc(C#CCC4CCCC4)cc3)[C@@H]2C1 returned F508del corr 2.0, rRNA inh HTS -2.0 and GSIS activator -18.2.
`O=C1OC(CN(Cc2ccccc2)Cc2ccccc2)CN1N=Cc1ccc([N+](=O)[O-])o1` (centres undefined) gave Cneo AK release 1.3, F508del corr -1.1, rRNA inh HTS -4.5, miR122 inh -1.3, HIV Env fusion 82.5* and GSIS activator 3.5.
CCN(CC)CCCNc1ccc2ncn3c4ccc(O)cc4c(=O)c1c23 was read as F508del corr 19.9*, rRNA inh HTS 22.0, HIV Env fusion 37.1 and GSIS activator -9.6.
Fc1cc2[nH]c(=S)[nH]c2cc1Cl was read as F508del corr -0.8, rRNA inh HTS 4.3, HIV Env fusion 56.7* and GSIS activator 15.9.
